The entries come from a sample that favours hits as a whole.
CHOP inhibitor: inhibitors of CHOP promoter induction, primary screen, cell-based, unfolded protein response, luciferase reporter; AID 2732, 2010; CHO-K1 CHOP-promoter luciferase, tunicamycin-induced, 15-18 h; inhibition, % at 10 µM; 220,000 compounds, 3.8% hits;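 active means compounds that reduced the stress-induced luciferase reporter signal by more than about 70% of percent inhibition, limit read from the data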;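 further: 0% = tunicamycin plus vehicle and 100% = wells without tunicamycin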
697 NFkB inh: inhibitors of PMA/ionomycin-induced NF-kB reporter, 697 cells, primary screen, B-cell NF-kB inhibitor project, cell-based, luminescence, uHTS; 697 B-cell NF-kB luciferase reporter, 16 h; inhibition, % at 4 µM; 330,000 compounds, 0.33% hits; in the data active means inhibition above about 35%
Jurkat NFkB inh: inhibitors of induced NF-kB luciferase reporter, primary screen, TCR NF-kB activation inhibitor project, cell-based, luminescence, uHTS; Jurkat, PMA/ionomycin-induced NF-kB luciferase reporter; inhibition, % at 4 µM; 330,000 compounds, 0.53% hits; AID 435003, 2010; in the data active means inhibition above about 50%
UPR CHOP act: activators of apoptotic CHOP UPR arm, primary screen, cell-based, CHO-CHOP luciferase reporter, luminescence, uHTS. UPR activation; percent of tunicamycin response over DMSO baseline. activation, % at 10 µM. 330,000 compounds, 0.34% hits. AID 449763, 2010;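 active means at 10 µM dose, activation of 40% or more, normalized to positive control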;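 further: 100% = tunicamycin at 10 µg/mL and 0% = DMSO alone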
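System: CHO CHOP reporter cells. Amount: 500 cells per well. Buffer or medium: F12 medium, 10% FBS. Compound dosing: one dose, 10 µM in 0.5% DMSO. Incubation: 6 h compound exposure at 37 °C after overnight seeding. Technique: Steady-Glo luciferase luminescence. Benchmarks: tunicamycin and DMSO controls.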
XBP1 UPR activ: activators of adaptive XBP1 UPR arm, primary screen, cell-based, CHO-XBP1 luciferase reporter, luminescence, uHTS; IRE1-XBP1 UPR activation; percent of tunicamycin response, DMSO as zero; activation, % at 20 µM; 330,000 compounds, 0.33% hits; AID 463104, 2010;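 active means versus positive control, 20 µM dose yields 30% or more activation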;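 further: 100% = tunicamycin at 10 µg/mL and 0% = DMSO only wells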
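incubation = overnight seeding at 37 °C, 6 h compound treatment at 37 °C | assay system = CHO-XBP1 cells stably carrying IRE1-XBP1-driven luciferase reporter | input = 1000 cells per well | detection = luciferase luminescence | dosing = single point, 20 µM final compound, 1% DMSO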
Active calls of the source: *; . = no result shown.

SMILES	CHOP inhibitor	697 NFkB inh	Jurkat NFkB inh	UPR CHOP act	XBP1 UPR activ
O=c1cc(-c2ccccc2)nc(SCCOc2ccccc2Cl)[nH]1	74*	4	14	-2	-5
O=C/C(=C\Nc1ccc(Br)cc1)c1nc2ccccc2o1	74*	12	12	2	1
Cc1ccc(Oc2ccc(OCC(=O)NC(CC(C)C)C(=O)O)cc2)cc1 (stereo not given)	-12	4	0	1	-1
Cc1nn(C(C)(C)C)c(OC(=O)C2CCCC2)c1S(=O)(=O)c1ccccc1	30	.	.	.	.
O=c1c2ccccc2nc2n1CCCCN2	13	0	-6	3	-1
COC(=O)C1=C(N)Oc2cc(C)n(CCCn3ccnc3)c(=O)c2C1c1ccc(Cl)cc1 (stereo not given)	77*	10	11	0	-7
CCc1cccc2c(C(=O)CN3C(=O)NC4(CCCCC4)C3=O)c[nH]c12	.	-15	6	-1	6
O=C(c1ccc(CNc2c(NC3CCCCC3)c(=O)c2=O)cc1)N1CCc2ccccc21	73*	.	.	.	.
Cc1ccc(-c2nc(N/N=C/c3ccncc3)c3ccccc3n2)cc1	81*	-201	-127	-1	-1
CCc1noc(C)c1C(=O)OC(C)C(=O)Nc1ccccc1OC (stereo not given)	.	-3	7	3	0
N#CCCCN1C(=O)C(=C(C#N)C#N)c2ccccc21	23	3	8	0	-2
CC(C)(C)C1=CC=C(C(C)(C)C)C(=O)C1=O	-105	-5	-6	49*	3
Cc1snc2sc(C(=O)c3ccc(Br)cc3)c(N)c12	92*	-148	-129	4	24
CCCSc1ccc2nc(-c3ccccc3)cn2c1	86*	-172	-47	-8	-9
Clc1ccsc1-c1ccc2ccccc2n1	90*	-76	-69	8	1
CC1=C(C(=O)OC(C)C)C(c2cccc(F)c2)N2C(=O)C(C)SC2=N1 (stereo not given)	74*	7	4	-3	-4
O=C(CCCN1C(=O)NC2(CCCC2)C1=O)Nc1ccc(Cl)c(S(=O)(=O)N2CCOCC2)c1	.	-2	7	1	-2
CC1=C([N+](=O)[O-])C(c2ccccc2)NC(=O)N1 (stereo not given)	.	11	-13	1	0
O=C1Nc2cc(Cl)ccc2C1(N1CCNCC1)C(F)(F)F (stereo not given)	80*	-8	-3	-2	4
CCCCn1c(=O)[nH]c(=O)c2c1nc(-c1ccc(CC)c([N+](=O)[O-])c1)n2C	76*	-8	2	-1	8
O=Cc1cc2cc3c(cc2nc1Cl)OCCO3	-21	-44	-6	1	-1
COc1nc(OCC#N)nc(N2CCCCC2)n1	5	6	11	0	-1
CCCC(=O)n1nc(-c2ccc(Cl)cc2)nc1SC	78*	-37	-25	5	5
CC1(C)OC(=O)C(=Cc2ccc(-c3ccc(S(N)(=O)=O)cc3)o2)C(=O)O1	100*	12	-23	0	1
CCOC(=O)c1c(NC(=O)C[n+]2ccccc2)sc2c1CCCC2	42	-8	0	-2	0
C/C(N)=C(/C#N)C(=O)COC(=O)c1ccccc1Oc1ccccc1	5	8	-8	0	-1
O=C(COc1ccc2ccccc2c1)Nc1nc2ccccc2[nH]1	78*	6	-4	0	3
CCCN(CC(=O)Nc1cc(Cl)cc(Cl)c1)CC(=O)Nc1ccc(F)c(F)c1F	76*	-14	-1	3	-2
O=C(CSc1cccc(C(F)(F)F)c1)NC(=O)c1ccccc1	17	13	14	0	-1

Source: PubChem (several laboratories)
